The format of data set [1] is in vivo, human. The following applies: for Effect of eltrombopag administration on plasma concentrations (in words): eltrombopag 75 mg daily for 5 days.
The test system of the next data set is ABCG2 p.Q141K variant. Type of data set: in vivo, human. In short, it runs like this: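 Open-label fixed-sequence crossover in 11 healthy non-smoking adults aged 18–64. Single oral rosuvastatin 10 mg given after an overnight fast, with fasting continued 4 h. Heparinised venous plasma was stored at −70°C and analysed by LC–MS. ABCG2 c.421C>A was genotyped blind by PCR and Sanger sequencing. Nine CC and two CA subjects were compared at T = 0 h and by noncompartmental PK, using log-transformed geometric means and unpaired t-tests.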

For a further data set, the system named is BCRP. The following applies: 14 healthy males, BMS-986371; cited from earlier work.
Setting [2] is: both, human, plasma, oral, 10 mg.
Where [3] appears, read: both, human, plasma, oral, 10 mg, AUC0−4, rosuvastatin alone arm, geometric mean (90% CI).
Setting [4] is: both, human, plasma, oral, AUC0−4, rosuvastatin + eltrombopag arm, geometric mean (90% CI).
[5] abbreviates: human, in vivo, listed as rosuvastatin.
[6] abbreviates: rosuvastatin + eltrombopag arm, geometric mean (90% CI).
Setting [7] is: rosuvastatin alone arm, geometric mean (90% CI).

Like-named read-outs stand apart in the source and are kept apart here.

The term Cmax denotes the peak of the concentration-time curve. As a reminder, the AUC is concentration integrated over time. Usually AUC(0-t) stands for the area under the concentration-time curve up to a stated or last time point. Turning to `Cc1cc2nc3c(=O)[nH]c(=O)nc-3n(C[C@H](O)[C@H](O)[C@H](O)CO)c2cc1C` [Riboflavin], the C0 at 0 h in data set [1] (both, human, plasma, oral) worked out at 2.79 ng/mL; in data set [1] (setting [2]), 2.72 ng/mL. In addition, the maximum concentration (Cmax) came to 3.61 ng/mL in data set [1] (both, human, plasma, oral) and 4.16 ng/mL in data set [1] (setting [2]). In data set [1] (setting [2]), this compound yielded an AUC of 11.7 ng·h/mL. For the same compound, the AUC(0-t) in data set [1] (setting [3]) is 10.6 ng·h/mL; in data set [1] (both, human, plasma, oral, 10 mg, AUC0−24, rosuvastatin alone arm, geometric mean (90% CI)) it was 65.9 ng·h/mL; in data set [1] (both, human, plasma, oral, 10 mg, mean riboflavin AUC0−4, fasted state, rosuvastatin alone arm), 10.6 ng·h/mL; in data set [1] (setting [4]), 10.2 ng·h/mL; in data set [1] (both, human, plasma, oral, AUC0−24, rosuvastatin + eltrombopag arm, geometric mean (90% CI)) it was 65.6 ng·h/mL; in data set [1] (both, human, plasma, oral, mean riboflavin AUC0−4, fasted state, in the presence of eltrombopag) it was 9.7 ng·h/mL. The “Effect of eltrombopag administration on plasma concentrations (in words)” value (shortened to “Effect of eltrombopag administration”) in data set [1] is “did not lead to corresponding increases”. In the data set with ABCG2 p.Q141K variant (two p.Q141K (CA) vs nine REF (CC) individuals, T = 0 h), the “Baseline concentrations, heterozygous p.Q141K vs homozygous reference allele” value is on record as “no association”. Moreover, the “Increase in riboflavin AUC0−4” value in the data set with BCRP is on record as 1.25 fold. In the data set on BCRP, the “Increase in riboflavin AUC0−24” value was 1.14 fold. Besides, the “Increase in riboflavin Cmax” value in the data set with BCRP is given as 1.11 fold.
The term AUC(0-inf) denotes total exposure, with the tail of the curve extrapolated. Low readings indicate low exposure, high ones high exposure. One may read the CL/F as the apparent clearance, not corrected for the fraction that reaches the circulation. As a reminder, the half-life is the time needed for the level to fall by half in the phase considered. A low value points to rapid decline. In data set [1] (both, human, plasma, oral), `CC(C)c1nc(N(C)S(C)(=O)=O)nc(-c2ccc(F)cc2)c1/C=C/[C@@H](O)C[C@@H](O)CC(=O)O` [Rosuvastatin, reference compound] had an AUC(0-inf) of 116 ng·h/mL, an apparent clearance (CL/F) of 19.7 mL/min/kg, a Cmax of 10.9 ng/mL and a half-life of 8.8 h. In data set [1] (setting [2]), this compound had a total exposure AUC(0-inf) of 69.1 ng·h/mL, a CL/F of 32.7 mL/min/kg, a peak concentration (Cmax) of 5.4 ng/mL and a half-life of 10.4 h. In addition, in data set [1] (setting [3]), the exposure AUC(0-t) was determined as 11.8 ng·h/mL. Moreover, the exposure AUC(0-t) in data set [1] (setting [4]) was 25 ng·h/mL. Also, in data set [1] (human, in vivo), the “AUC0−4, geometric mean ratio (90% CI) of rosuvastatin + eltrombopag arm to rosuvastatin alone arm” value was 2.12 (1.71–2.62); P = 0.002; the “AUC0−INF, geometric mean ratio (90% CI) of rosuvastatin + eltrombopag arm to rosuvastatin alone arm” value was 1.80 (1.49–2.17); P = 0.002; the “CL/F/kg, geometric mean ratio (90% CI) of rosuvastatin + eltrombopag arm to rosuvastatin alone arm” value was 0.56 (0.46–0.67); P = 0.02; the “Cmax, geometric mean ratio (90% CI) of rosuvastatin + eltrombopag arm to rosuvastatin alone arm” value (from here on “Cmax, geometric mean ratio (90% CI)”) was 2.01 (1.59–2.53); P = 0.002. For the same compound, in data set [1] (human, in vivo), the “T1/2, geometric mean ratio (90% CI) of rosuvastatin + eltrombopag arm to rosuvastatin alone arm” value is listed as 0.88 (0.78–0.99); P = 0.13 and the “V/F/kg, geometric mean ratio (90% CI) of rosuvastatin + eltrombopag arm to rosuvastatin alone arm” value was 0.49 (0.38–0.63); P = 0.004. Moreover, in data set [1] (setting [5]), the “AUC0−4, geometric mean ratio (90% CI) of rosuvastatin + eltrombopag arm to rosuvastatin alone arm” value is recorded as 2.1; the “AUC0−INF, geometric mean ratio (90% CI) of rosuvastatin + eltrombopag arm to rosuvastatin alone arm” value stood at 1.8; the “Cmax, geometric mean ratio (90% CI)” value is reported as “twofold”. Besides, the Tmax in data set [1] (rosuvastatin + eltrombopag arm) is reported as 4 (3.5–5) h. Moreover, the V/F/kg in data set [1] (setting [6]) is listed as 14.9 (11.5–17.8) L/kg. For the same compound, the V/F/kg in data set [1] (rosuvastatin + eltrombopag arm, geometric mean (90% CI), listed as rosuvastatin) came to 14.9 L/kg. For the same compound, the Tmax in data set [1] (rosuvastatin alone arm) is reported as 5 (1.5–5) h. Further, the V/F/kg in data set [1] (setting [7]) is 29.3 (22.8–37.7) L/kg. The V/F/kg in data set [1] (rosuvastatin alone arm, geometric mean (90% CI), listed as rosuvastatin) is reported as 29.3 L/kg. In the data set with ABCG2 p.Q141K variant (rosuvastatin 10 mg), the “AUC0–4, fold higher in p.Q141K variant vs reference allele” value came out at 2.9 fold; the “AUC0–INF, fold higher in p.Q141K variant vs reference allele” value is recorded as 2.6 fold; the “Cmax, fold higher in p.Q141K variant vs reference allele” value turned out to be 2.4 fold.
With Coproporphyrin-I [CP‐I], in data set [1], the “Effect of eltrombopag administration” value is listed as “no effect”. Besides, in data set [1] (human, in vivo), the “AUC0−24, geometric mean ratio (90% CI) of rosuvastatin + eltrombopag arm to rosuvastatin alone arm” value is listed as 0.96 (0.88–1.04); P = 0.50; the “C0, geometric mean ratio (90% CI) of rosuvastatin + eltrombopag arm to rosuvastatin alone arm” value is on record as 0.90 (0.83–0.98); P = 0.05; the “Cmax, geometric mean ratio (90% CI)” value is on record as 0.95 (0.88–1.03); P = 0.33. Further, in data set [1] (setting [6]), the “AUC0−24” value was 16.2 (14.2–18.4) nM*h, the C0 is 0.74 nM and the peak concentration (Cmax) came out at 0.89 nM. Moreover, in data set [1] (setting [7]), the “AUC0−24” value was 16.9 (15.3–18.6) nM*h, the C0 is 0.81 nM and the Cmax worked out at 0.93 nM.
With Coproporphyrin-III [CP‐III], in data set [1], the “Effect of eltrombopag administration” value was “no effect”. Further, in data set [1] (human, in vivo), the “AUC0−24, geometric mean ratio (90% CI) of rosuvastatin + eltrombopag arm to rosuvastatin alone arm” value is given as 0.93 (0.80–1.08); P = 0.44; the “C0, geometric mean ratio (90% CI) of rosuvastatin + eltrombopag arm to rosuvastatin alone arm” value is recorded as 0.75 (0.64–0.88); P = 0.01; the “Cmax, geometric mean ratio (90% CI)” value is listed as 0.83 (0.70–0.98); P = 0.08. For the same compound, in data set [1] (setting [6]), the “AUC0−24” value is 1.70 (1.46–1.99) nM*h, the C0 is 0.09 nM and the Cmax is 0.11 nM. Also, in data set [1] (setting [7]), the “AUC0−24” value is on record as 1.83 (1.60–2.09) nM*h, the C0 was 0.12 nM and the maximum concentration (Cmax) is 0.13 nM.
